# Measured values as given in ChEMBL document CHEMBL5724801, “EUbOPEN Chemogenomics Library - Multiplex” (2024).
# Several values for one entry are separate records, joined by “and”; a condition that tells them apart may be missing. Identical values can stand only once.
# Tested on: HEK-293T
# Assay: Multiplex assay against HEK293T
# Type: toxicity, cell-based
# Conditions: human
# Summary of the method: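 Live cells were stained at seeding with Hoechst33342, BioTracker Green Microtubule Cytoskeleton Dye, MitoTracker Red and Annexin V Alexa Fluor 680. Following compound addition, they were imaged on a CQ1 microscope at 37°C and 5% CO2 and gated by CellPathfinder machine learning into Hoechst high-intensity objects or normal cells, with normal cells split into healthy, pyknosed or fragmented nuclei and pyknosed cells into mitotic or apoptotic. Tubulin, mitochondrial-mass and membrane-permeability phenotypes are per cents of healthy-nucleus cells.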
# [1] = 12 h, 1 µM, compound concentration 1 uM
# [2] = 12 h, 10 µM, compound concentration 10 uM
# [3] = 24 h, 1 µM, compound concentration 1 uM
# [4] = 24 h, 10 µM, compound concentration 10 uM
# [5] = 48 h, 1 µM, compound concentration 1 uM
# [6] = 48 h, 10 µM, compound concentration 10 uM
structure (smiles),measurement,setting,value
COc1ccc2c(c1OCc1ccccc1)C[C@@H](C(=O)O)N(C(=O)C(c1ccccc1)c1ccccc1)C2 [OLODANRIGAN],Population Apoptotic (%),[1],39% and 43%
same,Population Fragmented Nuclei (%),[1],6% and 7%
same,Population Healthy Nuclei (%),[1],82% and 81%
same,Population Hoechst High Intensity Objects (%),[1],7%
same,Population Membrane Permeable-Phenotype (%),[1],0%
same,Population Mitochondria Different-Phenotype (%),[1],44% and 48%
same,Population Mitotic Cells (%),[1],60% and 56%
same,Population Normal (%),[1],92%
same,Population Pyknosed Nuclei (%),[1],11% and 10%
same,Population Tubulin-Different-Phenotype (%),[1],21% and 17%
same,Total Cell Count,[1],419 and 409
same,Population Apoptotic (%),[2],45% and 44%
same,Population Fragmented Nuclei (%),[2],6% and 4%
same,Population Healthy Nuclei (%),[2],81% and 83%
same,Population Hoechst High Intensity Objects (%),[2],6% and 3%
same,Population Membrane Permeable-Phenotype (%),[2],0%
same,Population Mitochondria Different-Phenotype (%),[2],42% and 58%
same,Population Mitotic Cells (%),[2],54% and 55%
same,Population Normal (%),[2],93% and 96%
same,Population Pyknosed Nuclei (%),[2],12%
same,Population Tubulin-Different-Phenotype (%),[2],35% and 27%
same,Total Cell Count,[2],389 and 368
same,Population Apoptotic (%),[3],46% and 19%
same,Population Fragmented Nuclei (%),[3],11% and 10%
same,Population Healthy Nuclei (%),[3],78% and 81%
same,Population Hoechst High Intensity Objects (%),[3],3% and 6%
same,Population Membrane Permeable-Phenotype (%),[3],0% and 1%
same,Population Mitochondria Different-Phenotype (%),[3],24% and 30%
same,Population Mitotic Cells (%),[3],53% and 80%
same,Population Normal (%),[3],96% and 93%
same,Population Pyknosed Nuclei (%),[3],10% and 8%
same,Population Tubulin-Different-Phenotype (%),[3],15% and 14%
same,Total Cell Count,[3],614 and 521
same,Population Apoptotic (%),[4],40% and 43%
same,Population Fragmented Nuclei (%),[4],7% and 10%
same,Population Healthy Nuclei (%),[4],78% and 79%
same,Population Hoechst High Intensity Objects (%),[4],6%
same,Population Membrane Permeable-Phenotype (%),[4],0%
same,Population Mitochondria Different-Phenotype (%),[4],34% and 57%
same,Population Mitotic Cells (%),[4],59% and 56%
same,Population Normal (%),[4],93%
same,Population Pyknosed Nuclei (%),[4],13% and 9%
same,Population Tubulin-Different-Phenotype (%),[4],32% and 28%
same,Total Cell Count,[4],456 and 414
same,Population Apoptotic (%),[5],26% and 22%
same,Population Fragmented Nuclei (%),[5],13% and 15%
same,Population Healthy Nuclei (%),[5],80% and 79%
same,Population Hoechst High Intensity Objects (%),[5],2%
same,Population Membrane Permeable-Phenotype (%),[5],0%
same,Population Mitochondria Different-Phenotype (%),[5],15% and 18%
same,Population Mitotic Cells (%),[5],73% and 77%
same,Population Normal (%),[5],97%
same,Population Pyknosed Nuclei (%),[5],5%
same,Population Tubulin-Different-Phenotype (%),[5],11% and 10%
same,Total Cell Count,[5],1083 and 818
same,Population Apoptotic (%),[6],32% and 39%
same,Population Fragmented Nuclei (%),[6],12%
same,Population Healthy Nuclei (%),[6],78% and 80%
same,Population Hoechst High Intensity Objects (%),[6],5% and 6%
same,Population Membrane Permeable-Phenotype (%),[6],0%
same,Population Mitochondria Different-Phenotype (%),[6],22% and 32%
same,Population Mitotic Cells (%),[6],67% and 60%
same,Population Normal (%),[6],94% and 93%
same,Population Pyknosed Nuclei (%),[6],8% and 7%
same,Population Tubulin-Different-Phenotype (%),[6],15% and 18%
same,Total Cell Count,[6],659 and 534
